High-throughput results deposited in PubChem BioAssay by several laboratories.
Shown are actives, neighbours in structure and some others; about 2.6% of the full set was active somewhere.
NPY Y1 blocker: NPY-Y1 receptor antagonists, primary screen, cell-based | Neuropeptide Y receptor type 1 (Homo sapiens), P25929 | HEK293-CNG Y1 cells, membrane potential fluorescence; NPY at EC95, then isoproterenol | inhibition, % at 3.6 µM | hit rate 1% among 200,000;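 active means inhibition above the campaign mean inhibition of all tested compounds plus 3 SD, cut at about 20% in these data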;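 further: 0% = DMSO wells given NPY plus isoproterenol and 100% = isoproterenol alone without NPY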
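Test system – HEK293 Y1/CNG channel cell line · Also added – NPY agonist 25 nM, then isoproterenol 1 µM plus Ro 20-1724 25 µM · Compound dosing – one concentration, 3.6 µM, in 0.4% DMSO · Schedule – compound incubation 1 h at room temperature, readout 45 min post-stimulation · Technique – fluorescence, membrane potential probe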
NPY-Y2 antag: NPY-Y2 receptor antagonists, primary screen, cell-based; NPY-Y2 expressing cells, antagonist mode; hit rate 0.99% among 140,000; AID 793, 2007; inhibition, % at 2.7 µM; in the data active means inhibition above about 17%;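 further: 0% = vehicle with agonist challenge and 100% = reference antagonist with challenge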
Target sequence (P49146 whole entry, looked up): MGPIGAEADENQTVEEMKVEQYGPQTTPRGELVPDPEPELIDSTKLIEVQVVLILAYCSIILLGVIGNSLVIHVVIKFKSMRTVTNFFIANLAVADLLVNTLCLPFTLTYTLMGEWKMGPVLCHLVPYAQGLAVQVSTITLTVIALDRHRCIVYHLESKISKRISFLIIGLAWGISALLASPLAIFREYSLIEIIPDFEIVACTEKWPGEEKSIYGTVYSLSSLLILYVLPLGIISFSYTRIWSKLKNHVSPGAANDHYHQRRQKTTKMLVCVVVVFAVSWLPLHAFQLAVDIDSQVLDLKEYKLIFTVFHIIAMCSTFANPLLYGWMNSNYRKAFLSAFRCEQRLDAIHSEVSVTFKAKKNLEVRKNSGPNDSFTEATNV
b-catenin transl: modulators of beta-catenin nuclear translocation, primary screen, imaging, HeLa cells, immunofluorescence, high-content. hit rate 0.3% among 190,000. AID 1665, 2009. nuclear translocation activity, % at 5 µM;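 active means nuclear translocation activity above 50% at 5 µM, with a well cell count of 50 or more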;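 further: per-cell ratio of nuclear to cytoplasmic median beta-catenin stain intensity; plate controls were DMSO negative control for no effect and GSK-3 inhibitor IX positive control for full effect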
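Read-out: Nuclear/cytoplasmic beta-catenin signal ratio, % activation | Assay system: Human HeLa cell line | Times: 24 h compound exposure at 37°C, 5% CO2 | Signal: Fluorescence imaging of beta-catenin antibody stain plus DAPI | Dosing: 5 µM primary, 0.02–20 µM confirmation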
NPY-Y1 PAM-ag: NPY-Y1 receptor potentiators or agonists, primary screen, cell-based; Neuropeptide Y receptor type 1 (Homo sapiens), P25929; NPY-Y1 expressing cells, potentiator/agonist activation; activation, % at 3.6 µM; hit rate 0.37% among 220,000; AID 1304, 2008; in the data active means activation above about 33%, passing the limit was not always enough;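 further: cells stimulated with NPY at EC10 then isoproterenol at EC100; 0% = low agonist plus stimulus and 100% = saturating agonist plus stimulus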
NPY-Y2 PAM-ag: NPY-Y2 potentiators or agonists, primary screen, cell-based. cells expressing NPY-Y2, potentiator/agonist read-out. activation, % at 3.6 µM. hit rate 0.45% among 220,000. AID 1359, 2008; in the data active means activation above about 27%;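 further: cells stimulated with NPY near EC25 plus isoproterenol at EC100; 0% = vehicle plus submaximal agonist and 100% = vehicle plus saturating agonist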
MT stabilizer: microtubule stabilizers in HeLa cells, primary screen, imaging, high-content imaging | hit rate 0.83% among 200,000 | HeLa tubulin immunostaining HCS, 24 h; share of cells brighter than vehicle mean+2SD | % tubulin-high responders, % at 10 µM;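 active means plate Z-score above 3 for both tubulin-high and condensed-nucleus cell shares, with cell loss under 80%, at 10 µM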;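 further: anti alpha tubulin signal scored within the nucleus-defined area of each cell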
NPY1 antag ctr: NPY-Y1 receptor antagonists, selectivity check, counter-screen for NPY-Y2 antagonist project, cell-based; AID 1256, 2008; cell-based NPY-Y1 antagonism counterscreen; hit rate 19% among 710; inhibition, % at 3.6 µM; shares compounds with NPY-Y2 antag; in the data active means inhibition above about 20%;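 further: cells challenged with NPY then isoproterenol with cAMP sensed through a CNG channel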
NPY-Y2 ant conf: NPY-Y2 receptor antagonists, retest of hits, confirmation, HEK293-CNG cells, membrane potential fluorescence, triplicate; shares compounds with NPY-Y2 antag; HEK293 NPY-Y2 CNG channel; inhibition, % at 2.8 µM; hit rate 32% among 710; AID 1257, 2008;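 active means mean inhibition of triplicate wells above the hit cutoff set in the primary screen, cut at about 17% in these data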;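 further: 0% = DMSO with NPY challenge and 100% = BIIE0246 high control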
Starred values were filed as active, the others as inactive; · = not tested or not shown.

SMILES	NPY Y1 blocker	NPY-Y2 antag	b-catenin transl	NPY-Y1 PAM-ag	NPY-Y2 PAM-ag	MT stabilizer	NPY1 antag ctr	NPY-Y2 ant conf
CC1CCN(c2ccccc2NC(=S)NC(=O)C(C)(C)C)CC1	7	·	2	1	-7	3	·	·
Cc1cccc(OCC(=O)Nc2nonc2NC(=O)COc2cccc(C)c2)c1	6	1	·	-18	5	3	·	·
CCOC(=O)c1[nH]c2ccc(OC)cc2c1NC(=O)OC	-7	0	-3	13	13	3	·	·
C=CCn1c(SC2CCOC2=O)nc2scc(C3CC3)c2c1=O (centres undefined)	12	45*	-6	-5	-22	5	30*	81*
O=S(=O)(NCCSc1ccccn1)c1ccc(Br)cc1	8	·	-3	-6	-4	1	·	·
CCC(c1nnnn1Cc1ccc2c(c1)OCO2)N1CCN(c2ccccc2)CC1 (centres undefined)	20	18*	-5	-24	-41	6	13	8
COc1ccc(Cn2c(/C=C/c3ccccc3)nc3ccccc32)cc1	16	36*	·	-59	-45	1	14	24*
COc1ccc(NC(C)=O)cc1NC(=O)c1ccc(Cl)cc1	0	·	0	-11	13	2	·	·
Cc1ccc(-c2c(C(=O)NCc3ccccc3)oc(=O)c3ccccc23)cc1	6	10	-4	10	3	2	·	·
CC1=C(C(=O)Nc2ccccc2C(F)(F)F)C(c2sccc2C)NC(=S)N1 (centres undefined)	4	·	-1	2	2	10	·	·
CC/C(=N\OC(=O)c1ccc(OC(C)C)cc1)c1ccc(C)cc1	12	20*	-12	-12	-18	2	10	14
C/C=C(/C)C(=O)O[C@@H]1c2c(ccc3ccc(=O)oc23)O[C@@H]1C(C)(C)OC(=O)/C(C)=C\C	20	19*	-1	-39	-7	5	16	32*
CCC(c1nnnn1Cc1ccc2c(c1)OCO2)N1CCN(c2ccc(OC)cc2)CC1 (centres undefined)	14	10	-6	-13	3	2	·	·
CCOc1ccc(Nc2cc(=O)oc3ccccc23)cc1	4	-1	1	-4	0	29*	·	·
CN(C)C(=O)NC(Nc1ccc(Cl)cc1Cl)C(Cl)(Cl)Cl (centres undefined)	-1	4	-2	-10	4	2	·	·
S=C(NCCc1ccccc1)N/N=C/c1ccccc1Cl	10	43*	-1	-57	-23	5	18	18*
COc1ccc(N(C(=O)c2ccccc2C)S(=O)(=O)c2cccs2)cc1	14	1	99*	-10	-12	16*	·	·
COc1ccc(CNC(=O)C(NC(C)=O)C(=O)Nc2ccc(OC)cc2)cc1 (centres undefined)	5	21*	-1	16	2	3	0	-1
COc1cc(OC)cc(C(=O)N[C@H](C(=O)Nc2nc(-c3ccc(OC)c(OC)c3)cs2)C(C)C)c1	·	·	0	-2	-27	·	·	·
CC(C)(C)OC(=O)N1CCC[C@H]1c1nnc(SCc2ccccc2F)o1	8	4	-3	2	15	1	·	·
COc1ccc(N2C(=O)/C(=C\c3ccco3)N=C2SCC(=O)N(C(C)C)C(C)C)cc1Cl	6	18*	-3	-12	-2	3	8	10
CC(/C=C1\SC(=S)N(NC(=O)c2ccc(C)cc2)C1=O)=C\c1ccccc1	13	19*	1	-11	-18	3	17	20*
CCCCSc1nnc(-c2ccc(C)cc2)c2ccccc12	7	18*	3	8	2	2	9	13
O=C1NC(c2ccccc2OC(F)F)Oc2ccccc21 (centres undefined)	-6	·	-5	46*	56*	3	·	·
COc1ccc(-c2cc(C(F)F)n3ncc(C(=O)N4CCc5ccccc54)c3n2)cc1	6	·	6	3	-7	26*	·	·
SMILES	NPY Y1 blocker	NPY-Y2 antag	b-catenin transl	NPY-Y1 PAM-ag	NPY-Y2 PAM-ag	MT stabilizer	NPY1 antag ctr	NPY-Y2 ant conf
CC(=O)Nc1ccc2[nH]c(C)cc(=O)c2c1	3	5	·	7	0	1	·	·
Brc1cccc(-c2nnc(-c3ccccc3)o2)c1	20	18*	·	-28	-3	5	14	13
OC12CCCCC1C(c1ccc3c(c1)OCO3)N(Cc1ccccc1F)CC2 (centres undefined)	4	18*	1	-35	-7	4	17	9
O=C(CCC(=O)OCC(=O)c1cccc([N+](=O)[O-])c1)Nc1ccccc1Cl	-3	1	-9	-10	-13	3	·	·
Cc1nc(-n2nnc3ccccc32)c2c3c(sc2n1)CCCC3	15	22*	-9	-23	-36	4	11	10
COc1ccc(-n2nc(C(=O)Nc3ccc4c(c3)OCO4)c3ccccc3c2=O)cc1	0	23*	·	-9	-7	10	12	21*
Cc1ccc(-c2c(C(=O)N(C)Cc3ccccc3)oc(=O)c3ccccc23)cc1	35*	34*	-5	-29	-20	2	·	·
Clc1ccc(-c2cc(CSc3cccc(Cl)c3)on2)cc1	20	17*	·	-67	-32	2	10	16
CCOC(=O)Cn1c(S(=O)(=O)Cc2ccccc2Cl)nc(-c2ccccc2)c1-c1ccccc1	12	24*	1	-21	-22	2	12	9
CC(=O)Nc1ccc(Nc2ccc3c4c(cc(=O)n3C)-c3ccccc3C(=O)c24)cc1	-1	·	1	7	6	2	·	·
O=C(O)CSc1ccc(NC(=O)Nc2ccccc2F)cc1	·	·	1	-5	-14	·	·	·
C=C(C)CC(c1ccccc1)N(C(C)=O)c1ccco1 (centres undefined)	4	·	-2	0	7	2	·	·
COc1ccc(NC(=O)CC23CC4CC(C2)CC(n2nnc(C)n2)(C4)C3)cc1	5	·	0	-7	-8	3	·	·
